Source: ChEMBL document CHEMBL4613265, “Novel Human Neutral Sphingomyelinase 2 Inhibitors as Potential Therapeutics for Alzheimer's Disease” (J Med Chem, 2020)

Tests used:
[1] = Stability in human liver microsomes assessed as parent compound remaining at 1 uM measured after 60 mins in absence of NADPH by LC-MS/MS analysis; assay type: ADME, Microsome; conditions: liver microsomes, read-out: Stability
Method in brief: (§1)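 Cofactor-free control for cofactor-independent degradation. Mouse or human liver microsomes at 0.2 mg/mL, 1 μM compound (final), 100 mM potassium phosphate at pH 7.4, no NADPH regenerating system. Adding microsomes started the reaction; run in triplicate. Sampled at 60 min and quenched with three volumes of ice-cold acetonitrile spiked with internal standard.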

[2] = Stability in mouse liver microsomes assessed as CYP450-mediated metabolism by measuring parent compound remaining at 1 uM measured after 60 mins in presence of NADPH generating system by LC-MS/MS analysis; assay type: ADME; conditions: 1 h
Method in brief: (§2)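 Liver microsomes from mouse or human, 0.2 mg/mL, with 1 μM compound (final) in 100 mM potassium phosphate at pH 7.4. Adding microsomes started the reaction; triplicates. After 60 min, quenched with 3 volumes of ice-cold acetonitrile containing internal standard.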

[3] = system: Cytochrome P450; assay: Stability in human liver microsomes assessed as CYP450-mediated metabolism by measuring parent compound remaining at 1 uM measured after 60 mins in presence of NADPH generating system by LC-MS/MS analysis; assay type: ADME; conditions: 1 h; method in brief: as §2
[4] = Stability in mouse liver microsomes assessed as parent compound remaining at 1 uM measured after 60 mins in absence of NADPH by LC-MS/MS analysis; assay type: ADME, Microsome; conditions: liver microsomes, read-out: Stability; method in brief: as §1

Compound	remaining at 1 h, 1 µM [1] [%]	Parent compound remaining [2] [%]	Stability [3] [%]	remaining at 1 h, 1 µM [4] [%]
COc1ccc(-c2cnc3c(N4CC[C@@H](NC(C)=O)C4)ccnn23)cc1OC	> 95	68	92	> 95
COc1ccc(-c2c(C)nc3c(N4CC[C@@H](NC(=O)C(F)(F)c5ccccc5)C4)cc(C)nn23)cc1OC	> 95	6	20	> 95
COc1ccc(-c2c(C)nc3c(N4CC[C@@H](NS(=O)(=O)c5ccc(C)cc5)C4)cc(C)nn23)cc1OC	> 95	2	29	> 95
CCCCCC(=O)N[C@@H]1CCN(c2cc(C)nn3c(-c4ccc(OC)c(OC)c4)c(C)nc23)C1	> 95	52	88	> 95
COc1ccc(-c2cnc3c(N4CC[C@@H](NC(C)=O)C4)cc(C)nn23)cc1OC	> 95	53	28	> 95
COc1ccc(-c2c(C)nc3c(N4CC[C@@H](NS(=O)(=O)c5ccc(C(F)(F)F)cc5)C4)cc(C)nn23)cc1OC	> 95	15	61	> 95
COc1ccc(-c2c(C)nc3c(N4CC[C@@H](NS(=O)(=O)C5CC5)C4)cc(C)nn23)cc1OC	> 95	95	111	> 95
